In brackets after ≈: the same amount, converted by molar mass.

Sodium channel protein type 5 subunit alpha, sequence (Q14524 whole entry): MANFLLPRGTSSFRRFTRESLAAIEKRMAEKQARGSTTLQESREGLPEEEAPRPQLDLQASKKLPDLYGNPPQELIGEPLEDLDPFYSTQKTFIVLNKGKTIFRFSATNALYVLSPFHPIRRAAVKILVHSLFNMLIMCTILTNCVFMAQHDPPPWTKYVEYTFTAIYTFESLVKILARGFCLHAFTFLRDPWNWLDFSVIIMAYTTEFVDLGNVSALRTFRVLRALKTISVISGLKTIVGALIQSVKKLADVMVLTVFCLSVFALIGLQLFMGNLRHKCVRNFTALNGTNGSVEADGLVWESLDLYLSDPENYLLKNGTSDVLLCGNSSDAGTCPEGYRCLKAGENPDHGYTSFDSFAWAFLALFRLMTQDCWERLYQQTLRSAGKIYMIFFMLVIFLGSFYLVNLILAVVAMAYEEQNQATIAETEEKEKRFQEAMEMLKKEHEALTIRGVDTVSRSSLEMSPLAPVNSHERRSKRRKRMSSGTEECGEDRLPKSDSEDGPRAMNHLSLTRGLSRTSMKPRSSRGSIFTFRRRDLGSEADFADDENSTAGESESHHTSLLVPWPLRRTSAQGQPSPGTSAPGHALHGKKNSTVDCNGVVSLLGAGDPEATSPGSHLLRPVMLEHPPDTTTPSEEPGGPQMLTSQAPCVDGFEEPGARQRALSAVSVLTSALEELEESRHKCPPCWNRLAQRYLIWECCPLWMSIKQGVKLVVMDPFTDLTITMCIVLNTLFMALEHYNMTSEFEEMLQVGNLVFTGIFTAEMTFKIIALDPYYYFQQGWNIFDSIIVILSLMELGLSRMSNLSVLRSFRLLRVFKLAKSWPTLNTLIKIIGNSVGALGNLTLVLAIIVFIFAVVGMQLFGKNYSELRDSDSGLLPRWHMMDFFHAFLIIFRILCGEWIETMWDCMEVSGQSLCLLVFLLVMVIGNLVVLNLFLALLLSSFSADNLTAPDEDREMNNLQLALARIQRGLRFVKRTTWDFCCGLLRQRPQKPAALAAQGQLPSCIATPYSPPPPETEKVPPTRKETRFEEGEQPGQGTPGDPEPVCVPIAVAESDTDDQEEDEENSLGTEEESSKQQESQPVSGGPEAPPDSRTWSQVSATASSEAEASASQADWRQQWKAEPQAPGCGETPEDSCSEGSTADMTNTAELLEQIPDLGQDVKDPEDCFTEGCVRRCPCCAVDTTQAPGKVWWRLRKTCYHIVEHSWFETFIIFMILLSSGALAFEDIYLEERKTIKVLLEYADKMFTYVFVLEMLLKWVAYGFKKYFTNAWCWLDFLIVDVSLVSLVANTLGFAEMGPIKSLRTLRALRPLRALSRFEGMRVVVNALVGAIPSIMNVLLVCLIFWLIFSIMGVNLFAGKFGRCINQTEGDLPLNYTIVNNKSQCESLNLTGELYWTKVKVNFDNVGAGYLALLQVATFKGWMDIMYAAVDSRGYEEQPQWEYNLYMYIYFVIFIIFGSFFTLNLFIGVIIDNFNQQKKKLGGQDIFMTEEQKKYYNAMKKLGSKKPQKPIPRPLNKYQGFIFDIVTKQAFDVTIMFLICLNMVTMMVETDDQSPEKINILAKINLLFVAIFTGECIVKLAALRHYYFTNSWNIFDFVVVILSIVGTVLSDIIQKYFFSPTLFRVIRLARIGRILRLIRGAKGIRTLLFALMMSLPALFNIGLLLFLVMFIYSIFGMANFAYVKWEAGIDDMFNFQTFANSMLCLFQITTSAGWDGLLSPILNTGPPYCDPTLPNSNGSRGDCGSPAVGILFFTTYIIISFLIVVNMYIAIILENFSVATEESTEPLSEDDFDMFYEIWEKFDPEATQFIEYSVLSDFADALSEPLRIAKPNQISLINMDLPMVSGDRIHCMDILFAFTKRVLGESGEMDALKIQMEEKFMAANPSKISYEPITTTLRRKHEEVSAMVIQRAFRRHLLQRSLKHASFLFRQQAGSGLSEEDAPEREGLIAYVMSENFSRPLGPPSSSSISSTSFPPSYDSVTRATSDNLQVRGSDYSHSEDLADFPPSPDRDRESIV

For the first data set, the system named is Rattus norvegicus. Briefly: Unbound clearance in rat at 0.5 mg/kg, iv. Format: ADME, organism-based. The note with it: in vivo. In outline: (§1)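 Male rats given a single 0.5 mg/kg iv dose in DMSO. Unbound clearance (CLu) is total clearance divided by fu, the unbound fraction in plasma.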
On to `COc1cc(C(F)(F)F)ccc1-c1ncnc2cc(S(=O)(=O)Nc3nccs3)ccc12`, for which the CL free was found to be 450 mL/min/kg.
`COc1cc(-c2cccc(F)c2)c(Cl)cc1-c1nn(C)c(=O)c2cc(S(=O)(=O)Nc3ccon3)ccc12`: the CL free was found to be 10300 mL/min/kg.
Take `COc1cc(-c2cccc(F)c2)c(Cl)cc1-c1nccc2cc(S(=O)(=O)Nc3ncon3)ccc12`: the CL free is 15700 mL/min/kg.
Compound `COc1cc(-c2cccc(F)c2)c(Cl)cc1-c1nccc2cc(S(=O)(=O)Nc3ccon3)ccc12` had a CL free of 700 mL/min/kg.
Turning to `COc1cc(-c2cccc(F)c2)ccc1-c1nccc2cc(S(=O)(=O)Nc3ccncn3)ccc12`, the CL free worked out at 6500 mL/min/kg.
For `COc1cc(C(F)(F)F)ccc1-c1nccc2cc(S(=O)(=O)Nc3ccncn3)ccc12`, the CL free was 183 mL/min/kg.

A further data set has as its target Sodium channel protein type 5 subunit alpha (Homo sapiens, UniProt Q14524). Put plainly: Inhibition of human Nav1.5 expressed in HEK293 cells assessed as reduction in peak inward current by ionworks quattro electrophysiology assay. It is filed as cell-based.
Settings: not given
On the technique in general: In patch-clamp work, channel activity is measured electrically.
Consider `COc1cc(C(F)(F)F)ccc1-c1ncnc2cc(S(=O)(=O)Nc3nccs3)ccc12`, for which the concentration for half-maximal inhibition (IC50) was > 30000 nM.
Turning to `COc1cc(-c2cccc(F)c2)c(Cl)cc1-c1nccc2cc(S(=O)(=O)Nc3ccon3)ccc12`, the IC50 is > 10000 nM.
Regarding `COc1cc(-c2cccc(F)c2)ccc1-c1nccc2cc(S(=O)(=O)Nc3ccncn3)ccc12`, the IC50 was > 30000 nM.
On the same count and under the same terms, the same measure for `COc1cc(C(F)(F)F)ccc1-c1nccc2cc(S(=O)(=O)Nc3ccncn3)ccc12`: > 30000 nM.

The subject of the next data set is Canis familiaris. Put plainly: Unbound clearance in dog at 0.25 mg/kg, iv. It is filed as ADME, organism-based, Canis lupus familiaris. The note with it: in vivo. In outline: (§2)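 Male dogs received a single 0.25 mg/kg iv dose in DMSO. Unbound clearance (CLu) is total clearance divided by fu, the unbound fraction in plasma.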
Regarding `COc1cc(C(F)(F)F)ccc1-c1ncnc2cc(S(=O)(=O)Nc3nccs3)ccc12`, the CL free is 200 mL/min/kg.
`COc1cc(-c2cccc(F)c2)c(Cl)cc1-c1nn(C)c(=O)c2cc(S(=O)(=O)Nc3ccon3)ccc12` showed a CL free of 517 mL/min/kg.
On the same count and under the same terms, the value for `COc1cc(-c2cccc(F)c2)c(Cl)cc1-c1nccc2cc(S(=O)(=O)Nc3ncon3)ccc12` was 2570 mL/min/kg.
`COc1cc(-c2cccc(F)c2)c(Cl)cc1-c1nccc2cc(S(=O)(=O)Nc3ccon3)ccc12` returned a CL free of 26.7 to 31.7 mL/min/kg.
Same read-out and setting: the value for `COc1cc(-c2cccc(F)c2)ccc1-c1nccc2cc(S(=O)(=O)Nc3ccncn3)ccc12` was 152 mL/min/kg; that for `COc1cc(C(F)(F)F)ccc1-c1nccc2cc(S(=O)(=O)Nc3ccncn3)ccc12` was 26.7 mL/min/kg.

System in a further data set: not listed separately
Briefly: Intrinsic clearance in human liver microsomes at 1 uM after 1 to 40 mins in presence of NADPH by LC-MS/MS analysis. Format: ADME, microsome. The conditions noted are these: read-out: CLH. Background: Liver microsomes are a subcellular fraction often used to study metabolism.
In the case of `COc1cc(-c2cccc(F)c2)c(Cl)cc1-c1nn(C)c(=O)c2cc(S(=O)(=O)Nc3ccon3)ccc12`, the microsomal CLint at 1 µM is 16 µL/min/mg.
As for `COc1cc(-c2cccc(F)c2)c(Cl)cc1-c1nccc2cc(S(=O)(=O)Nc3ncon3)ccc12`, the microsomal CLint at 1 µM was < 14 µL/min/mg.
As for `COc1cc(-c2cccc(F)c2)c(Cl)cc1-c1nccc2cc(S(=O)(=O)Nc3ccon3)ccc12`, the microsomal CLint at 1 µM was < 14 µL/min/mg.
In the case of `COc1cc(-c2cccc(F)c2)ccc1-c1nccc2cc(S(=O)(=O)Nc3ccncn3)ccc12`, the microsomal CLint at 1 µM was < 14 µL/min/mg.

System in the next data set: not listed separately
Briefly: Intrinsic clearance in rat liver microsomes at 1 uM after 1 to 40 mins in presence of NADPH by LC-MS/MS analysis. It is filed as ADME, microsome. The conditions noted are these: read-out: CLH.
Take `COc1cc(-c2cccc(F)c2)c(Cl)cc1-c1nn(C)c(=O)c2cc(S(=O)(=O)Nc3ccon3)ccc12`: the microsomal CLint at 1 µM was found to be 25 µL/min/mg.
With `COc1cc(-c2cccc(F)c2)c(Cl)cc1-c1nccc2cc(S(=O)(=O)Nc3ncon3)ccc12`, the microsomal CLint at 1 µM stood at 20 µL/min/mg.
In the case of `COc1cc(-c2cccc(F)c2)c(Cl)cc1-c1nccc2cc(S(=O)(=O)Nc3ccon3)ccc12`, the microsomal CLint at 1 µM came to 18 µL/min/mg.
Still for that read-out and setting: the value for `COc1cc(-c2cccc(F)c2)ccc1-c1nccc2cc(S(=O)(=O)Nc3ccncn3)ccc12` was < 14 µL/min/mg.

Another data set concerns the target T1, PXR (NR1I2) (Homo sapiens, UniProt O75469).
T1 sequence (O75469 whole entry): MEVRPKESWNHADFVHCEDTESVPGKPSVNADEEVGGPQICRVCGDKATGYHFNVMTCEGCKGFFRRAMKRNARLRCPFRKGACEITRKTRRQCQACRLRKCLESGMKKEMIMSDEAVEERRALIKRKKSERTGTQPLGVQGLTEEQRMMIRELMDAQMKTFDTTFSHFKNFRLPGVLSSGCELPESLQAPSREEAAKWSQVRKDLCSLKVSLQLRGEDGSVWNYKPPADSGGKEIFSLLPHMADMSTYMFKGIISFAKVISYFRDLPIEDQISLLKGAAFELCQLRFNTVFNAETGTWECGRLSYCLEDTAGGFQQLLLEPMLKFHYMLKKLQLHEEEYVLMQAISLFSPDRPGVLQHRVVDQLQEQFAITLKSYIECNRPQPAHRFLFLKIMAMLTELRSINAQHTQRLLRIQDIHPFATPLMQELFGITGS
Briefly: Activation of human PXR at 10 uM in presence of rifampicin. It is filed as ADME. The note with it: read-out: Activity.
Turning to `COc1cc(-c2cccc(F)c2)c(Cl)cc1-c1nn(C)c(=O)c2cc(S(=O)(=O)Nc3ccon3)ccc12`, the activity at 10 µM came to 54%.
On to `COc1cc(-c2cccc(F)c2)c(Cl)cc1-c1nccc2cc(S(=O)(=O)Nc3ncon3)ccc12`, for which the activity at 10 µM stood at 10%.
Same read-out and setting: the value for `COc1cc(-c2cccc(F)c2)c(Cl)cc1-c1nccc2cc(S(=O)(=O)Nc3ccon3)ccc12` was 68%.

System in the next data set: not listed separately
Briefly: Total clearance in rat at 0.5 mg/kg, iv. It is filed as ADME, organism-based. The note with it: in vivo. The gist of the method:
as §1
`COc1cc(-c2cccc(F)c2)c(Cl)cc1-c1nn(C)c(=O)c2cc(S(=O)(=O)Nc3ccon3)ccc12`: the clearance is 35 mL/min/kg.
`COc1cc(-c2cccc(F)c2)c(Cl)cc1-c1nccc2cc(S(=O)(=O)Nc3ncon3)ccc12`: the clearance is 26.7 mL/min/kg.
Same read-out and setting: the same measure for `COc1cc(-c2cccc(F)c2)c(Cl)cc1-c1nccc2cc(S(=O)(=O)Nc3ccon3)ccc12`: 0.783 mL/min/kg; for `COc1cc(-c2cccc(F)c2)ccc1-c1nccc2cc(S(=O)(=O)Nc3ccncn3)ccc12`: 28.3 mL/min/kg; for `COc1cc(C(F)(F)F)ccc1-c1nccc2cc(S(=O)(=O)Nc3ccncn3)ccc12`: 4.33 mL/min/kg.

System in a further data set: not listed separately
Put plainly: Total clearance in dog at 0.25 mg/kg, iv. It is filed as ADME, organism-based, Canis lupus familiaris. The note with it: in vivo. The gist of the method: as §2
Consider `COc1cc(C(F)(F)F)ccc1-c1ncnc2cc(S(=O)(=O)Nc3nccs3)ccc12`, for which the clearance was 0.217 mL/min/kg.
The compound `COc1cc(-c2cccc(F)c2)c(Cl)cc1-c1nn(C)c(=O)c2cc(S(=O)(=O)Nc3ccon3)ccc12` had a clearance of 1.83 mL/min/kg.
Consider `COc1cc(-c2cccc(F)c2)c(Cl)cc1-c1nccc2cc(S(=O)(=O)Nc3ncon3)ccc12`, for which the clearance was 2.83 mL/min/kg.
On the same count and under the same terms, the value for `COc1cc(-c2cccc(F)c2)c(Cl)cc1-c1nccc2cc(S(=O)(=O)Nc3ccon3)ccc12` was 0.05 mL/min/kg.
Same read-out and setting: the value for `COc1cc(-c2cccc(F)c2)ccc1-c1nccc2cc(S(=O)(=O)Nc3ccncn3)ccc12` was 0.817 mL/min/kg; that for `COc1cc(C(F)(F)F)ccc1-c1nccc2cc(S(=O)(=O)Nc3ccncn3)ccc12` was 0.917 mL/min/kg.

System in another data set: not listed separately
Briefly: Aqueous solubility of the compound in PBS after 48 hrs by shake flask method. It is filed as physicochemical.
Settings: not given
`COc1cc(-c2cccc(F)c2)ccc1-c1nccc2cc(S(=O)(=O)Nc3ccncn3)ccc12` yielded a thermodynamic solubility at 48 h of 344 µM (≈ 167 µg/mL).

For a further data set, the target named is T2, Cytochrome P450 3A4 (Homo sapiens, UniProt P08684). Briefly: Inhibition of CYP3A4 (unknown origin).
T2 sequence (P08684 whole entry): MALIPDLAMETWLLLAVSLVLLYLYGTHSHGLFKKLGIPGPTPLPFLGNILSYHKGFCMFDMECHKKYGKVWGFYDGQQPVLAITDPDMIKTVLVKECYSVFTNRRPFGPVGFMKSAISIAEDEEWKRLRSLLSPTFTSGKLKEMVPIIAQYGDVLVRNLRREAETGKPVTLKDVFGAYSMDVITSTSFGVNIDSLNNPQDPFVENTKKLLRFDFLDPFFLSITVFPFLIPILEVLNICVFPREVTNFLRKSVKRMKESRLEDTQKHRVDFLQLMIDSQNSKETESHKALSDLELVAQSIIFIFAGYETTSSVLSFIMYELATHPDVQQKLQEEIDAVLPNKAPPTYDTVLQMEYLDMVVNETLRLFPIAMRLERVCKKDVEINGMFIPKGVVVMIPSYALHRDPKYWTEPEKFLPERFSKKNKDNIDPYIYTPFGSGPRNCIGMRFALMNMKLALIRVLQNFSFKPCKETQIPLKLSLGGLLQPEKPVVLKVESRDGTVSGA
Settings: not given
It is filed as ADME.
On to `COc1cc(C(F)(F)F)ccc1-c1ncnc2cc(S(=O)(=O)Nc3nccs3)ccc12`, for which the IC50 was > 50000 nM.
Still for that read-out and setting: the same measure for `COc1cc(-c2cccc(F)c2)c(Cl)cc1-c1nccc2cc(S(=O)(=O)Nc3ncon3)ccc12`: > 27000 nM; for `COc1cc(-c2cccc(F)c2)c(Cl)cc1-c1nccc2cc(S(=O)(=O)Nc3ccon3)ccc12`: > 27000 nM; for `COc1cc(-c2cccc(F)c2)ccc1-c1nccc2cc(S(=O)(=O)Nc3ccncn3)ccc12`: 1300 nM.
On the same count and under the same terms, the value for `COc1cc(C(F)(F)F)ccc1-c1nccc2cc(S(=O)(=O)Nc3ccncn3)ccc12` was 7200 nM.

The next data set deals with Sodium channel protein type 9 subunit alpha (Homo sapiens, UniProt Q15858). Put plainly: Inhibition of human Nav1.7 expressed in HEK293 cells incubated for 3 to 5 mins at -125 mV holding potential by electrophysiology assay. Format: cell-based.
Sodium channel protein type 9 subunit alpha, sequence (Q15858 whole entry): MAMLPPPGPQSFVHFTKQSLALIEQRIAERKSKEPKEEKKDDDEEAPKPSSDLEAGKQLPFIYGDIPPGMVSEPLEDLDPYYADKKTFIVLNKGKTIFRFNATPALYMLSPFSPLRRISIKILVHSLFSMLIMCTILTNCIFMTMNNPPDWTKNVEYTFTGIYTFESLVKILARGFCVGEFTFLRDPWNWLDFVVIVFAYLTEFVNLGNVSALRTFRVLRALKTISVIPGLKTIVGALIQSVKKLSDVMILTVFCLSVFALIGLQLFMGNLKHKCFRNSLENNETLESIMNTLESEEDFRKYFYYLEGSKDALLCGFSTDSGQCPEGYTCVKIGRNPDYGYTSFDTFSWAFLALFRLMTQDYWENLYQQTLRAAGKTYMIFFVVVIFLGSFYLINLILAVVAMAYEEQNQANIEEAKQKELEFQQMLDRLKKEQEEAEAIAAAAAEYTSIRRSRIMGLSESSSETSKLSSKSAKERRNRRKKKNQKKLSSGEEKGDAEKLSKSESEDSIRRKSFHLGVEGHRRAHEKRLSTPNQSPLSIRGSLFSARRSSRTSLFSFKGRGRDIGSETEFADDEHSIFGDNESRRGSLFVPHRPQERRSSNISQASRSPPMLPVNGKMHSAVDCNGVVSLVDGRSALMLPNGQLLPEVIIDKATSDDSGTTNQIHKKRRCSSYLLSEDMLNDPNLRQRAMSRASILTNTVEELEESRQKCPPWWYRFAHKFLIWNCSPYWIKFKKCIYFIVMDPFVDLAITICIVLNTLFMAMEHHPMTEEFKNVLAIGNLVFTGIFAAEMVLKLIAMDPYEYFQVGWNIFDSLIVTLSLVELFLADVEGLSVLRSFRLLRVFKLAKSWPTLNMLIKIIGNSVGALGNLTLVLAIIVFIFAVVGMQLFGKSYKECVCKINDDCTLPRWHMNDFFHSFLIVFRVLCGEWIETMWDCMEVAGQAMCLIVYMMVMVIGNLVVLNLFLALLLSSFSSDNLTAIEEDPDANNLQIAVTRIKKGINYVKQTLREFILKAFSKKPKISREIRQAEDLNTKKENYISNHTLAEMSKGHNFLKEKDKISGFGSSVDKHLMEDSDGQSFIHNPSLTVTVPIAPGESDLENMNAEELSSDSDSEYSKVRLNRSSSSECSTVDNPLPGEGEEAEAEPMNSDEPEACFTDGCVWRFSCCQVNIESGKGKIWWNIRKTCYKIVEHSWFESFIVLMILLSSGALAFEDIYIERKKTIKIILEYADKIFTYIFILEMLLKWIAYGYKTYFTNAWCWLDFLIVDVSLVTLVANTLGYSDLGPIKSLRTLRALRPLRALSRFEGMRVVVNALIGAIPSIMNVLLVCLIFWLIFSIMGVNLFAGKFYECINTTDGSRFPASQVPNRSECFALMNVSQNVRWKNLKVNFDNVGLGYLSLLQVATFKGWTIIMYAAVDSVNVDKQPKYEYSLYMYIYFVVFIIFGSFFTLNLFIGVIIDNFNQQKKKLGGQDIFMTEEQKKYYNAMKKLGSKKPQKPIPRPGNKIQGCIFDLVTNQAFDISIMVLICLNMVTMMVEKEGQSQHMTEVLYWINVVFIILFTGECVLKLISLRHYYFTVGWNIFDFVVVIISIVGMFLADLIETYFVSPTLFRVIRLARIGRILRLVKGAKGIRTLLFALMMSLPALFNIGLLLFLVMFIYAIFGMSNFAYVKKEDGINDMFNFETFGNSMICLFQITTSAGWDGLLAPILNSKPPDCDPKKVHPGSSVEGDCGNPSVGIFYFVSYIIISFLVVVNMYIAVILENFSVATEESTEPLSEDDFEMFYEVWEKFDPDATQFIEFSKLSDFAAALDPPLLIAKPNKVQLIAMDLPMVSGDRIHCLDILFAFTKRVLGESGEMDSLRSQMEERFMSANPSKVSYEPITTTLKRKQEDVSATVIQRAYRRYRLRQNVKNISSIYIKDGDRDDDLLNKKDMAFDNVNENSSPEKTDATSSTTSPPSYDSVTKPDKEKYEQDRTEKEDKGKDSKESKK
Settings: not given
For `COc1cc(-c2cccc(F)c2)c(Cl)cc1-c1nn(C)c(=O)c2cc(S(=O)(=O)Nc3ccon3)ccc12`, half-maximal inhibition (IC50) was put at 120 nM.
Regarding `COc1cc(-c2cccc(F)c2)c(Cl)cc1-c1nccc2cc(S(=O)(=O)Nc3ncon3)ccc12`, half-maximal inhibition (IC50) was put at 47 nM.
`COc1cc(-c2cccc(F)c2)c(Cl)cc1-c1nccc2cc(S(=O)(=O)Nc3ccon3)ccc12` registered a half-inhibitory concentration (IC50) of 49 to 51 nM.
Still for that read-out and setting: the same measure for `COc1cc(-c2cccc(F)c2)ccc1-c1nccc2cc(S(=O)(=O)Nc3ccncn3)ccc12`: 150 nM; for `COc1cc(C(F)(F)F)ccc1-c1nccc2cc(S(=O)(=O)Nc3ccncn3)ccc12`: 730 nM.

System in a further data set: not listed separately
Put plainly: Intrinsic clearance in dog liver microsomes. Format: ADME, Canis lupus familiaris, microsome. The note with it: read-out: CLH.
Consider `COc1cc(-c2cccc(F)c2)ccc1-c1nccc2cc(S(=O)(=O)Nc3ccncn3)ccc12`, for which the microsomal CLint is < 14 µL/min/mg.

Another data set concerns the target T2, Cytochrome P450 3A4. Briefly: Induction of CYP3A4 in human hepatocytes at 10 uM relative to rifampicin.
Settings: not given
As for `COc1cc(C(F)(F)F)ccc1-c1ncnc2cc(S(=O)(=O)Nc3nccs3)ccc12`, the Activity is reported as 128%.
For the compound `COc1cc(-c2cccc(F)c2)c(Cl)cc1-c1nccc2cc(S(=O)(=O)Nc3ccon3)ccc12`, the Activity is on record as 58%.
Same read-out and setting: the same measure for `COc1cc(-c2cccc(F)c2)ccc1-c1nccc2cc(S(=O)(=O)Nc3ccncn3)ccc12`: 12%; for `COc1cc(C(F)(F)F)ccc1-c1nccc2cc(S(=O)(=O)Nc3ccncn3)ccc12`: 177%.

By IC50 is commonly meant the midpoint of a concentration-inhibition curve. As a reminder, the clearance is the volume of plasma or blood freed of the substance per unit of time. Low readings indicate inefficient removal, high ones efficient removal. By thermodynamic solubility is commonly meant solubility found after equilibrating the solid with the medium.

For the origin of these results see ChEMBL document CHEMBL4011598, “Sulfonamides as Selective NaV1.7 Inhibitors: Optimizing Potency and Pharmacokinetics While Mitigating Metabolic Liabilities” (J Med Chem, 2017).
